ChEMBL document CHEMBL5257107 (Bioorg Med Chem Lett, 2023)

Assay: Cytotoxicity against human IMR-32 cells assessed as reduction in cell viability measured after 24 hrs by celltiter-glo-based assay
Format: toxicity
Outline: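 Human IMR32 neuroblastoma cells were exposed to compound for 24 h. Viability was then read by CellTiter-Glo luminescence.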

Row | Structure (SMILES) | IC50 at 24 h [µM]
1 | O=C(O)CCCN[C@H]1CS(=O)(=O)C[C@@H]1S(=O)(=O)c1ccc(Cl)c(Cl)c1 | > 20
2 | O=C(O)CCCCCN[C@H]1CS(=O)(=O)C[C@@H]1S(=O)(=O)c1ccc(Cl)c(Cl)c1 | > 20
3 | CC(C)CN[C@H]1CS(=O)(=O)C[C@@H]1C(=O)Nc1ccc(Cl)c(Cl)c1 | > 20
